Laboratory results: ChEMBL document CHEMBL4689842, “EUbOPEN Chemogenomics Library wave 1” (2021)
Values joined by “and” are separate entries in the source; they are usually repeats but may differ in a detail not shown here. Identical values can stand only once.

Tested on: U2OS
Assay: Multiplex assay against U2OS
Type: toxicity, cell-based
Details: human
Procedure, shortened: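 Live cells were stained at seeding with Hoechst33342, BioTracker Green Microtubule Cytoskeleton Dye, MitoTracker Red and Annexin V Alexa Fluor 680, then imaged on a CQ1 microscope at 37°C and 5% CO2 after compound addition. CellPathfinder machine-learning gating split cells into Hoechst high-intensity objects or normal cells. Normal cells were split into healthy, pyknosed or fragmented nuclei, and pyknosed cells into mitotic or apoptotic. Tubulin, mitochondrial-mass and membrane-permeability phenotypes are per cents of healthy-nucleus cells.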

[1] = 12 h, 1 µM, compound concentration 1 uM, replicate 1
[2] = 12 h, 1 µM, compound concentration 1 uM, replicate 2
[3] = 12 h, 10 µM, compound concentration 10 uM, replicate 1
[4] = 12 h, 10 µM, compound concentration 10 uM, replicate 2
[5] = 24 h, 1 µM, compound concentration 1 uM, replicate 1
[6] = 24 h, 1 µM, compound concentration 1 uM, replicate 2
[7] = 24 h, 10 µM, compound concentration 10 uM, replicate 1
[8] = 24 h, 10 µM, compound concentration 10 uM, replicate 2
[9] = 48 h, 1 µM, compound concentration 1 uM, replicate 1
[10] = 48 h, 1 µM, compound concentration 1 uM, replicate 2
[11] = 48 h, 10 µM, compound concentration 10 uM, replicate 1
[12] = 48 h, 10 µM, compound concentration 10 uM, replicate 2

## CS(=O)(=O)N1CCCC(NC(=O)[C@H](CCC2CCCCC2)NC(=O)c2ccc(CNc3ncnc4c3nnn4-c3ccccc3)cc2)C1 (some centres not stated) [SR-301]
[1]
  Population Apoptotic (%): 27% and 50% and 35%
  Population Fragmented Nuclei (%): 13% and 7%
  Population Healthy Nuclei (%): 74% and 76% and 79%
  Population Hoechst High Intensity Objects (%): 5% and 4% and 3%
  Population Membrane Permeable-Phenotype (%): 7% and 4% and 3%
  Population Mitochondria Different-Phenotype (%): 11% and 9% and 8%
  Population Mitotic Cells (%): 72% and 50% and 64%
  Population Normal (%): 94% and 95% and 96%
  Population Pyknosed Nuclei (%): 12% and 13%
  Total Cell Count: 200 and 294 and 192
[2]
  Population Apoptotic (%): 25% and 63% and 33%
  Population Fragmented Nuclei (%): 14% and 11%
  Population Healthy Nuclei (%): 81% and 70% and 89%
  Population Hoechst High Intensity Objects (%): 19% and 13%
  Population Membrane Permeable-Phenotype (%): 10% and 2%
  Population Mitochondria Different-Phenotype (%): 20% and 14% and 10%
  Population Mitotic Cells (%): 75% and 36% and 66%
  Population Normal (%): 80% and 86%
  Population Tubulin-Different-Phenotype (%): 21% and 19% and 12%
  Total Cell Count: 135 and 58 and 69
[3]
  Population Apoptotic (%): 81% and 62% and 53%
  Population Fragmented Nuclei (%): 21% and 23% and 11%
  Population Healthy Nuclei (%): 27% and 44% and 78%
  Population Hoechst High Intensity Objects (%): 10% and 5%
  Population Mitochondria Different-Phenotype (%): 39% and 28% and 22%
  Population Mitotic Cells (%): 18% and 37% and 46%
  Population Normal (%): 89% and 94%
  Population Tubulin-Different-Phenotype (%): 39% and 52% and 28%
  Total Cell Count: 202 and 154 and 295
[4]
  Population Apoptotic (%): 80% and 75% and 41%
  Population Fragmented Nuclei (%): 39% and 27%
  Population Healthy Nuclei (%): 20% and 25% and 58%
  Population Hoechst High Intensity Objects (%): 4% and 2%
  Population Membrane Permeable-Phenotype (%): 61% and 54% and 30%
  Population Mitochondria Different-Phenotype (%): 66% and 54% and 34%
  Population Mitotic Cells (%): 20% and 25% and 58%
  Population Normal (%): 95% and 97%
  Population Pyknosed Nuclei (%): 39% and 47% and 20%
  Population Tubulin-Different-Phenotype (%): 55% and 54% and 34%
  Total Cell Count: 89 and 86 and 105
[5]
  Population Apoptotic (%): 47% and 48%
  Population Fragmented Nuclei (%): 10% and 5%
  Population Healthy Nuclei (%): 82% and 75%
  Population Hoechst High Intensity Objects (%): 3% and 0%
  Population Membrane Permeable-Phenotype (%): 5% and 3% and 2%
  Population Mitochondria Different-Phenotype (%): 6% and 8%
  Population Mitotic Cells (%): 52% and 51%
  Population Normal (%): 96% and 99%
  Population Pyknosed Nuclei (%): 14% and 7%
  Total Cell Count: 350 and 199 and 225
[6]
  Population Fragmented Nuclei (%): 12% and 7%
  Population Healthy Nuclei (%): 78% and 80% and 86%
  Population Membrane Permeable-Phenotype (%): 7% and 6%
  Population Mitochondria Different-Phenotype (%): 20% and 10%
  Population Mitotic Cells (%): 87% and 60% and 55%
  Population Normal (%): 80% and 95%
  Population Pyknosed Nuclei (%): 9% and 12% and 6%
  Population Tubulin-Different-Phenotype (%): 13% and 26% and 14%
  Total Cell Count: 148 and 64 and 84
[7]
  Population Apoptotic (%): 96% and 87% and 65%
  Population Healthy Nuclei (%): 25% and 39% and 75%
  Population Mitochondria Different-Phenotype (%): 29% and 16% and 13%
  Population Normal (%): 89% and 92% and 96%
  Population Pyknosed Nuclei (%): 39% and 38% and 13%
  Population Tubulin-Different-Phenotype (%): 37% and 63% and 44%
  Total Cell Count: 235 and 159 and 307
[8]
  Population Apoptotic (%): 91% and 94% and 89%
  Population Fragmented Nuclei (%): 25% and 32% and 19%
  Population Hoechst High Intensity Objects (%): 15% and 21% and 9%
  Population Mitotic Cells (%): 8% and 5% and 10%
  Population Normal (%): 84% and 78% and 90%
  Population Pyknosed Nuclei (%): 49% and 50% and 21%
  Total Cell Count: 98 and 89 and 110
[9]
  Population Apoptotic (%): 58% and 30%
  Population Fragmented Nuclei (%): 3%
  Population Healthy Nuclei (%): 84% and 87%
  Population Hoechst High Intensity Objects (%): 1% and 0%
  Population Membrane Permeable-Phenotype (%): 2% and 1%
  Population Mitochondria Different-Phenotype (%): 9% and 7%
  Population Mitotic Cells (%): 41% and 69% and 74%
  Population Normal (%): 98% and 99%
  Population Pyknosed Nuclei (%): 7%
  Total Cell Count: 208 and 559 and 312
[10]
  Population Apoptotic (%): 38% and 21% and 25%
  Population Fragmented Nuclei (%): 4% and 7% and 9%
  Population Healthy Nuclei (%): 83% and 76%
  Population Membrane Permeable-Phenotype (%): 7% and 3%
  Population Mitochondria Different-Phenotype (%): 13% and 8% and 12%
  Population Mitotic Cells (%): 61% and 78% and 75%
  Population Normal (%): 92% and 96% and 85%
  Population Pyknosed Nuclei (%): 12% and 8% and 13%
  Total Cell Count: 84 and 114 and 231
[11]
  Population Apoptotic (%): 92% and 85% and 62%
  Population Mitochondria Different-Phenotype (%): 17% and 14% and 9%
  Population Normal (%): 89% and 91% and 96%
  Population Tubulin-Different-Phenotype (%): 37% and 75% and 53%
  Total Cell Count: 372 and 170 and 387
[12]
  Population Apoptotic (%): 96% and 100% and 84%
  Population Fragmented Nuclei (%): 23% and 17% and 12%
  Population Healthy Nuclei (%): 38% and 68%
  Population Membrane Permeable-Phenotype (%): 85% and 44%
  Population Mitochondria Different-Phenotype (%): 81% and 74% and 35%
  Population Mitotic Cells (%): 3% and 0% and 15%
  Population Normal (%): 76% and 80% and 92%
  Population Pyknosed Nuclei (%): 38% and 30% and 19%
  Population Tubulin-Different-Phenotype (%): 81% and 82% and 30%
  Total Cell Count: 84 and 107 and 142
